≈ marks a conversion by molar mass, not a printed value.
Tests used:
Nakaseomyces glabratus [1] = assay: Antimicrobial activity against flucytosine, azole, and caspofungin resistant Candida glabrata bloodstream isolate 4 harboring FKS2 T1988C mutation and overexpressing CDR1 and CDR2 genes serially obtained from hematopoietic stem cell transplant recipient by Etest; format: functional
How it was run: (§1)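 MICs by Etest following the strip maker's instructions, with C. parapsilosis ATCC 22019 as control strain. FLC, VRC and 5FC were interpreted by published CLSI criteria. For caspofungin a susceptibility breakpoint of ≤2 mg/liter was used. Isolates were serial C. glabrata blood-culture isolates from one patient, judged the same genotype by PCR of 8 microsatellite regions with fluorescent primers.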

Nakaseomyces glabratus [2] = assay: Antimicrobial activity against flucytosine, azole, and caspofungin resistant Candida glabrata bloodstream isolate 5 harboring FKS2 T1988C mutation and overexpressing CDR1 and CDR2 genes serially obtained from hematopoietic stem cell transplant recipient by Etest; format: functional; how it was run: as §1
Nakaseomyces glabratus [3] = assay: Antimicrobial activity against flucytosine, azole, and caspofungin resistant Candida glabrata bloodstream isolate 3 harboring Fur1 G190D mutation serially obtained from hematopoietic stem cell transplant recipient by Etest
Nakaseomyces glabratus [4] = assay: Antimicrobial activity against flucytosine, azole, and caspofungin resistant Candida glabrata bloodstream isolate 2 harboring Fur1 G190D mutation serially obtained from hematopoietic stem cell transplant recipient by Etest
Nakaseomyces glabratus [5] = assay: Antimicrobial activity against flucytosine, azole, and caspofungin resistant Candida glabrata bloodstream isolate 1 serially obtained from hematopoietic stem cell transplant recipient by Etest; format: functional; how it was run: as §1

SMILES	MIC (Nakaseomyces glabratus [1]) [µg/mL]	MIC (Nakaseomyces glabratus [2]) [µg/mL]	MIC (Nakaseomyces glabratus [3]) [µg/mL]	MIC (Nakaseomyces glabratus [4]) [µg/mL]	MIC (Nakaseomyces glabratus [5]) [µg/mL]
C[C@@H]1[C@H](O)[C@@H](C)/C=C/C=C/C=C/C=C/C=C/C=C/C=C/[C@H](O[C@@H]2O[C@H](C)[C@@H](O)[C@H](N)[C@@H]2O)C[C@@H]2O[C@](O)(C[C@@H](O)C[C@@H](O)[C@H](O)CC[C@@H](O)C[C@@H](O)CC(=O)O[C@H]1C)C[C@H](O)[C@H]2C(=O)O [AMPHOTERICIN B]	0.75 (≈ 0.812 µM)	0.75 (≈ 0.812 µM)	0.75 (≈ 0.812 µM)	2 (≈ 2.16 µM)	–
CC[C@H](C)C[C@H](C)CCCCCCCCC(=O)N[C@H]1C[C@@H](O)[C@@H](NCCN)NC(=O)[C@@H]2[C@@H](O)CCN2C(=O)[C@H]([C@H](O)CCN)NC(=O)[C@H]([C@H](O)[C@@H](O)c2ccc(O)cc2)NC(=O)[C@@H]2C[C@@H](O)CN2C(=O)[C@H]([C@@H](C)O)NC1=O [CASPOFUNGIN]	> 32	> 32	0.125 (≈ 0.114 µM)	0.125 (≈ 0.114 µM)	0.19 (≈ 0.174 µM)
OC(Cn1cncn1)(Cn1cncn1)c1ccc(F)cc1F [FLUCONAZOLE]	> 256	> 256	1 (≈ 3.27 µM)	2 (≈ 6.53 µM)	–
Nc1nc(=O)[nH]cc1F [FLUCYTOSINE]	0.004 (≈ 0.031 µM)	0.004 (≈ 0.031 µM)	> 32	> 32	0.004 (≈ 0.031 µM)
C[C@@H](c1ncncc1F)[C@](O)(Cn1cncn1)c1ccc(F)cc1F [VORICONAZOLE]	12 (≈ 34.4 µM)	16 (≈ 45.8 µM)	0.047 (≈ 0.135 µM)	0.125 (≈ 0.358 µM)	0.25 (≈ 0.716 µM)

Reference: ChEMBL document CHEMBL1240383, “Acquisition of flucytosine, azole, and caspofungin resistance in Candida glabrata bloodstream isolates serially obtained from a hematopoietic stem cell transplant recipient” (2010)
